The record followed here is ChEMBL document CHEMBL1132406, “Synthesis and structure-activity relationships of phenylenebis(methylene)-linked bis-azamacrocycles that inhibit HIV-1 and HIV-2 replication by antagonism of the chemokine receptor CXCR4” (J Med Chem, 1999).

One may read the CC50 as the concentration at which the toxic effect on the cells reaches its halfway point. A low value points to harm at low concentration. A word on the EC50: it is the midpoint of the concentration-response curve. In general, IC50 refers to the point on the concentration scale where inhibition reaches its midpoint.

Structures are written as SMILES.

For one assay, the system named is MT4. Description: 50% cytotoxic concentration was tested against HIV infected MT-4 cells. The conditions noted are these: Homo sapiens, in the assay text read “mock-infected” for “HIV infected”. The class given is functional. The essentials:
(§1)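 MT-4 cells infected at MOI 0.01 (100 × CCID50) with HIV-1 (IIIB) or HIV-2 (ROD) in presence of graded compound concentrations; antiviral and cytotoxicity run in parallel, CC50 on mock-infected cells. After 5 days of growth, viable cells counted by MTT colorimetry. EC50 = concentration protecting 50% of infected cells from cytopathicity; values averaged over several experiments.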

In assay [1] the test system is Human immunodeficiency virus 2. The assay can be described thus: Antiviral effective concentration for Inhibitory activity on HIV-2(ROD) replication in MT-4 cells. The assay is classed as functional, organism-based. The conditions noted are these: Human immunodeficiency virus 2, MT4. The essentials: as §1
Assay [2] has as its target C-X-C chemokine receptor type 4 (Homo sapiens, UniProt P61073). The assay can be described thus: Inhibitory activity against CXCR4-specific monoclonal antibody 12G5 (mAb-12G5) binding to human chemokinin receptor CXCR4 in lymphocytic SUP-T1 cells. The class given is cell-based. The essentials: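 SUP-T1 cells preincubated with compound or PBS 15 min at room temperature, washed, then exposed to CXCR4 mAb 12G5 for 30 min, washed, stained with FITC goat anti-mouse antibody for 30 min at room temperature. Flow cytometry measured percent positive cells and MFI; inhibition derived from MFI, IC50 calculated.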

Assay [3] deals with Human immunodeficiency virus 1. Description: Antiviral effective concentration for Inhibitory activity on HIV-1(IIIB) replication in MT-4 cells. The conditions noted are these: Human immunodeficiency virus 1, MT4. The assay is classed as functional, organism-based. The essentials:
as §1

Chain of C-X-C chemokine receptor type 4 (P61073 whole entry): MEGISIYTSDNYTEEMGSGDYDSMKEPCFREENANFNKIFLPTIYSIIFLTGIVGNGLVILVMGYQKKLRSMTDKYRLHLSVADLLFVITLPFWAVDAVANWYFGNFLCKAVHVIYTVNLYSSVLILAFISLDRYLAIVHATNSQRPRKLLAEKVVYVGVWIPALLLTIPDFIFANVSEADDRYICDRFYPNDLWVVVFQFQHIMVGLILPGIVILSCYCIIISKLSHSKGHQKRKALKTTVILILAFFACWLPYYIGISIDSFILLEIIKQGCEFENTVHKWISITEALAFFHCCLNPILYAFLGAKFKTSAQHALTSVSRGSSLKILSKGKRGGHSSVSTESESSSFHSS

`c1cc2nc(c1)CNCCN(Cc1ccc(CN3CCNCc4cccc(n4)CNCC3)cc1)CCNC2` displayed a CC50 in the assay with MT4 of 8.5 µM. In addition, the values for the EC50 in assay [1] and in assay [3] were 0.127 µM and 0.524 µM, respectively. The same compound gave an IC50 in assay [2] of 4.36 µM.

`COc1cc2nc(c1)CNCCCN(Cc1ccc(CN3CCCNCc4cc(OC)cc(n4)CNCCC3)cc1)CCCNC2` came in with a CC50 in the assay on MT4 of 216 µM. Besides, the EC50 stood at 8.46 µM in assay [1] and 3.1 µM in assay [3].

For the compound `c1cc2nc(c1)CNCCCN(Cc1ccc(CN3CCCNCc4cccc(n4)CNCCC3)cc1)CCCNC2`, the CC50 in the assay on MT4 was 199 µM. In assay [3], this compound yielded an EC50 of 0.534 µM.

For `c1cc(CN2CCCNCCCCCNCCC2)ccc1CN1CCCNCCCCCNCCC1`, the CC50 with MT4 was found to be 133 µM. Also, the concentration for half-maximal inhibition (IC50) in assay [2] was greater than 35 µM. Besides, in assay [3], the 50% effective concentration (EC50) was found to be 9.61 µM.

With `c1cc2nc(c1)CCNCCCN(Cc1ccc(CN3CCCNCCc4cccc(n4)CCNCCC3)cc1)CCCNCC2`, half-maximal cytotoxicity in the assay on MT4 (CC50) was put at 142 µM. The EC50 in assay [1] was found to be 1.21 µM; in assay [3], 0.421 µM.

Take `c1cc(CN2CCCNCCOCCNCCC2)ccc1CN1CCCNCCOCCNCCC1`: the half-maximal cytotoxic concentration (CC50) with MT4 was greater than 244 µM. The compound also had an EC50 in assay [3] of 4.49 µM.

For the compound `c1cc2cc(c1)CNCCCN(Cc1ccc(CN3CCCNCc4cccc(c4)CNCCC3)cc1)CCCNC2`, it took 133 µM to reach half-maximal cytotoxicity with MT4 (CC50). The EC50 in assay [3] worked out at 7.96 µM.

For `c1cc(CN2CCCNCCNCCCNCC2)ccc1CN1CCCNCCNCCCNCC1`, the half-maximal cytotoxic concentration (CC50) in the assay on MT4 is greater than 421 µM.

In the case of `c1cc(CN2CCNCc3cccc(n3)CNCC2)cc(CN2CCNCc3cccc(n3)CNCC2)c1`, the CC50 in the assay on MT4 turned out to be 30 µM. Also, the EC50 amounted to 0.0025 µM in assay [1] and 0.0971 µM in assay [3].

Compound `c1cc(CN2CCCOCCOCCCNCC2)ccc1CN1CCCOCCOCCCNCC1` returned a CC50 in the assay with MT4 greater than 363 µM. For the same compound, the EC50 in assay [1] and in assay [3] was greater than 363 µM throughout. The compound also registered an IC50 in assay [2] greater than 35 µM.

`c1ccc(-c2cc3nc(c2)CNCCCN(Cc2ccc(CN4CCCNCc5cc(-c6ccccc6)cc(n5)CNCCC4)cc2)CCCNC3)cc1`: the CC50 in the assay on MT4 was 19.3 µM. Further, in assay [3], the concentration for a half-maximal effect (EC50) stood at 1.75 µM.

Take `Oc1cc2nc(c1)CNCCCN(Cc1ccc(CN3CCCNCc4cc(O)cc(n4)CNCCC3)cc1)CCCNC2`: the CC50 with MT4 amounted to 200 µM. In addition, the EC50 in assay [1] is 200 µM; in assay [3], 174 µM. Also, the IC50 in assay [2] was greater than 35 µM.

Compound `c1cc(CN2CCCNCCNCCNCCC2)ccc1CN1CCCNCCNCCNCCC1` came in with a CC50 in the assay with MT4 greater than 421 µM. The concentration giving a half-maximal response (EC50) was determined as 0.0422 µM in assay [1] and 0.0337 µM in assay [3]. For the same compound, the IC50 in assay [2] turned out to be 0.067 µM.

Regarding `c1cc2nc(c1)CCNCCN(Cc1ccc(CN3CCNCCc4cccc(n4)CCNCC3)cc1)CCNCC2`, half-maximal cytotoxicity in the assay with MT4 (CC50) was put at 194 µM. The figures for the EC50 in assay [1] and in assay [3] were 0.0016 µM and 0.0008 µM, respectively. In assay [2], the IC50 is 0.001 µM.

In the assay with MT4, `c1cc(CN2CCCNCc3cncc(n3)CNCCC2)ccc1CN1CCCNCc2cncc(n2)CNCCC1` gave a CC50 of 209 µM. Moreover, the 50% effective concentration (EC50) was found to be 20.7 µM in assay [1] and 30.9 µM in assay [3]. In addition, the IC50 in assay [2] was greater than 35 µM.

As to `c1cc(CN2CCCSCCSCCCNCC2)ccc1CN1CCCSCCSCCCNCC1`, in the assay on MT4, it took 6.8 µM to reach half-maximal cytotoxicity (CC50). Also, the EC50 in assay [1] and in assay [3] was greater than 6.84 µM in each case. Further, in assay [2], the IC50 was greater than 35 µM.

Regarding `Clc1cc2nc(c1)CNCCCN(Cc1ccc(CN3CCCNCc4cc(Cl)cc(n4)CNCCC3)cc1)CCCNC2`, the CC50 in the assay on MT4 was 17.8 µM. Further, the EC50 in assay [1] is 0.759 µM; in assay [3], 0.751 µM. The compound further gave a concentration for half-maximal inhibition (IC50) in assay [2] of 5.74 µM.
